Measurements reported in ChEMBL document CHEMBL5653632, “PRMT5 inhibition disrupts splicing and stemness in glioblastoma” (Nat Commun, 2021).
The source made the active and inactive calls. No cut-off for these calls is given here.

What was measured:
[1] = Antiproliferative activity against human G876 cells incubated for 9 to 12 days by IncuCyte zoom live-cell imaging analysis; format: functional, cell-based
Summary of the method: (§1)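 Adherent culture on poly-L-ornithine/laminin in serum-free NS-A medium with EGF and bFGF (10 ng/mL each) and heparin. Nine concentrations (3 nM–30 µM), three technical replicates per dose, DMSO control, medium and drug refreshed every 5 days, run until DMSO wells were confluent (9–20 days). Confluence was imaged live and normalized to DMSO. Curves were taken at the 95th percentile of time to DMSO confluence, and AAC was calculated.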

[2] = biological target: Protein arginine N-methyltransferase 5 (Homo sapiens) (UniProt O14744); test: Inhibition of PRMT5 in human G561 cells assessed as reduction in SDMA level at 1 uM after 5 days by Western blot analysis; format: cell-based; details: time 5.0 day
Chain of Protein arginine N-methyltransferase 5 (Homo sapiens) (O14744 whole entry): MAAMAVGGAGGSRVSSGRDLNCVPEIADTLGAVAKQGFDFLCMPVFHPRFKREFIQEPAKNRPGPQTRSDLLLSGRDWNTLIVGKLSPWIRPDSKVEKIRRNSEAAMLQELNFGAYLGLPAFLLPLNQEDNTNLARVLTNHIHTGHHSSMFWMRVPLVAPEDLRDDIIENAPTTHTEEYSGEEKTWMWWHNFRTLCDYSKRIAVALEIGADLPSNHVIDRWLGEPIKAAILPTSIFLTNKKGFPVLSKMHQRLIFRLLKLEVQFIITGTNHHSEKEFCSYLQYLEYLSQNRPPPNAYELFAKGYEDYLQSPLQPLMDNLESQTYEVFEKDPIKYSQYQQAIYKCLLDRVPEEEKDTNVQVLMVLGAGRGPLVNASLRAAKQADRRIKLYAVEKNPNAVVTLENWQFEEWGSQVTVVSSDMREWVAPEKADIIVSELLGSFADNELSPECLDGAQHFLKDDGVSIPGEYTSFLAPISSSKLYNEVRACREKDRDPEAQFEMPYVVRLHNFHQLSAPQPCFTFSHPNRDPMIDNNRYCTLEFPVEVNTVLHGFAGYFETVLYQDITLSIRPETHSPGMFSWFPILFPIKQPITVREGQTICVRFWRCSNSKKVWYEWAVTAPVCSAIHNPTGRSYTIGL
Summary of the method: (§2)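 Symmetric dimethylarginine on SmB/B' was measured by western blot with IRDye secondary antibodies and infrared imaging.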

G411 [3] = test: Antiproliferative activity against human G411 cells incubated for 9 to 12 days by IncuCyte zoom live-cell imaging analysis; format: functional, cell-based; summary of the method: as §1
[4] = Antiproliferative activity against human G583 cells incubated for 9 to 12 days by IncuCyte zoom live-cell imaging analysis; format: functional, cell-based; summary of the method: as §1
G729 [5] = test: Induction of apoptosis in human G729 cells at 1 uM after 5 days by Annexin-V staining based IncuCyte live cell imaging analysis; format: functional; details: time 5.0 day
[6] = Antiproliferative activity against human G477 cells incubated for 9 to 12 days by IncuCyte zoom live-cell imaging analysis; format: functional, cell-based; summary of the method: as §1
[7] = Antiproliferative activity against human G851 cells incubated for 9 to 12 days by IncuCyte zoom live-cell imaging analysis; format: functional, cell-based; summary of the method: as §1
[8] = Antiproliferative activity against human G702 cells incubated for 9 to 12 days by IncuCyte zoom live-cell imaging analysis; format: functional, cell-based; summary of the method: as §1
[9] = Antiproliferative activity against human G523 cells incubated for 9 to 12 days by IncuCyte zoom live-cell imaging analysis; format: functional, cell-based; summary of the method: as §1
[10] = Antiproliferative activity against human BT143 cells incubated for 9 to 12 days by IncuCyte zoom live-cell imaging analysis; format: functional, cell-based
[11] = Antiproliferative activity against human G626 cells incubated for 9 to 12 days by IncuCyte zoom live-cell imaging analysis; format: functional, cell-based; summary of the method: as §1
[12] = biological target: Protein arginine N-methyltransferase 5 (Homo sapiens) (UniProt O14744); test: Inhibition of PRMT5 in HFNS cells assessed as reduction in SDMA level at 1 uM after 5 days by Western blot analysis; format: cell-based; details: time 5.0 day
[13] = biological target: Protein arginine N-methyltransferase 5 (Homo sapiens) (UniProt O14744); test: Inhibition of PRMT5 in human G797 cells assessed as reduction in SDMA level at 1 uM after 7 days by Western blot analysis; format: cell-based; details: time 7.0 day
G561 [14] = test: Inhibition of colony formation in human G561 cells assessed as reduction in sphere forming capacity at 1 uM incubated for 14 days by limiting dilution assay; format: functional, cell-based; details: time 14.0 day
Summary of the method: (§3)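 Each GSC line was seeded on non-adherent 96-well plates in 1:2 serial dilutions from 2000 to 4 cells per well, six replicates per dilution, in adherent-culture medium. Treatment was 1 µM, with SGC2096 and DMSO as controls, added on day 1 and replenished weekly. Wells were scored for spheres at 1 and 2 weeks, and sphere frequency was estimated by ELDA (single-hit model). n = 3.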

G583 [15] = test: Induction of senescence in human G583 cells at 1 uM after 5 days by SA-beta-galactosidase based assay; format: functional, cell-based; details: time 5.0 day
Summary of the method: (§4)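 GSCs were treated at 1 µM for 5 days, with SGC2096 and DMSO as controls and n = 3. Cells were fixed in 4% paraformaldehyde for 5 min at RT, stained overnight with SA-β-gal solution, and counterstained with nuclear fast red. Blue cells were counted as a fraction of total cells.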

G411 [16] = test: Induction of senescence in human G411 cells at 1 uM after 5 days by SA-beta-galactosidase based assay; format: functional, cell-based; details: time 5.0 day; summary of the method: as §4
[17] = Antiproliferative activity against human HF5205 cells incubated for 9 to 12 days by IncuCyte zoom live-cell imaging analysis; format: functional, cell-based; summary of the method: as §1
G583 [18] = test: Antiproliferative activity against human G583 cells at 1 uM incubated for 9 to 12 days by IncuCyte zoom live-cell imaging analysis; format: functional, cell-based; details: time 9-12 day
Summary of the method: (§5)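 Adherent GSCs were cultured in serum-free medium with EGF and bFGF on poly-L-ornithine/laminin and plated in triplicate in 96-well plates. They were treated at 1 µM, with 1 µM SGC2096 or 0.05% DMSO as controls, for 9–12 days or until DMSO wells were confluent. Medium with drug was refreshed every 5 days. IncuCyte confluence was imaged every 8 h and normalized to each well's initial confluence.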

[19] = Antiproliferative activity against human G799 cells incubated for 9 to 12 days by IncuCyte zoom live-cell imaging analysis; format: functional, cell-based; summary of the method: as §1
[20] = Antiproliferative activity against human BT147 cells incubated for 9 to 12 days by IncuCyte zoom live-cell imaging analysis; format: functional, cell-based
[21] = Antiproliferative activity against human BT119 cells incubated for 9 to 12 days by IncuCyte zoom live-cell imaging analysis; format: functional, cell-based
G583 [22] = test: Inhibition of colony formation in human G583 cells assessed as reduction in sphere forming capacity at 1 uM incubated for 14 days by limiting dilution assay; format: functional, cell-based; details: time 14.0 day; summary of the method: as §3
[23] = Antiproliferative activity against human G837 cells incubated for 9 to 12 days by IncuCyte zoom live-cell imaging analysis; format: functional, cell-based; summary of the method: as §1
G411 [24] = test: Inhibition of colony formation in human G411 cells assessed as reduction in sphere forming capacity at 1 uM incubated for 14 days by limiting dilution assay; format: functional, cell-based; details: time 14.0 day; summary of the method: as §3
[25] = Antiproliferative activity against human BT069 cells incubated for 9 to 12 days by IncuCyte zoom live-cell imaging analysis; format: functional, cell-based
[26] = Antiproliferative activity against human HF6562 cells incubated for 9 to 12 days by IncuCyte zoom live-cell imaging analysis; format: functional, cell-based; summary of the method: as §1
G411 [27] = test: Induction of apoptosis in human G411 cells at 1 uM after 5 days by Annexin-V staining based IncuCyte live cell imaging analysis; format: functional; details: time 5.0 day
[28] = Antiproliferative activity against human G566 cells incubated for 9 to 12 days by IncuCyte zoom live-cell imaging analysis; format: functional, cell-based; summary of the method: as §1
[29] = biological target: Protein arginine N-methyltransferase 5 (Homo sapiens) (UniProt O14744); test: Inhibition of PRMT5 in human G549 cells assessed as reduction in SDMA level at 1 uM after 7 days by Western blot analysis; format: cell-based; details: time 7.0 day
[30] = Antiproliferative activity against human G561 cells incubated for 9 to 12 days by IncuCyte zoom live-cell imaging analysis; format: functional, cell-based; summary of the method: as §1
G561 [31] = test: Antiproliferative activity against human G561 cells at 1 uM incubated for 9 to 12 days by IncuCyte zoom live-cell imaging analysis; format: functional, cell-based; details: time 9-12 day; summary of the method: as §5
[32] = Antiproliferative activity against human G895 cells incubated for 9 to 12 days by IncuCyte zoom live-cell imaging analysis; format: functional, cell-based; summary of the method: as §1
[33] = biological target: Protein arginine N-methyltransferase 5 (Homo sapiens) (UniProt O14744); test: Inhibition of PRMT5 in human G729 cells assessed as reduction in SDMA level at 1 uM after 7 days by Western blot analysis; format: cell-based; details: time 7.0 day
G729 [34] = test: Induction of senescence in human G729 cells at 1 uM after 5 days by SA-beta-galactosidase based assay; format: functional, cell-based; details: time 5.0 day; summary of the method: as §4
[35] = Antiproliferative activity against human G800 cells incubated for 9 to 12 days by IncuCyte zoom live-cell imaging analysis; format: functional, cell-based; summary of the method: as §1
G411 [36] = test: Antiproliferative activity against human G411 cells at 1 uM incubated for 9 to 12 days by IncuCyte zoom live-cell imaging analysis; format: functional, cell-based; details: time 9-12 day; summary of the method: as §5
[37] = Antiproliferative activity against human G564 cells incubated for 9 to 12 days by IncuCyte zoom live-cell imaging analysis; format: functional, cell-based; summary of the method: as §1
[38] = biological target: Protein arginine N-methyltransferase 5 (Homo sapiens) (UniProt O14744); test: Inhibition of PRMT5 in human G583 cells assessed as reduction in SDMA level at 1 uM after 5 days by Western blot analysis; format: cell-based; details: time 5.0 day; summary of the method: as §2

Row | SMILES | IC50 [1] | inhibition [2] | EC50 (G411 [3]) | EC50 [4] | Activity (G729 [5]) | EC50 [6] | IC50 [7] | IC50 [8] | IC50 [9] | IC50 [10] | EC50 [11] | inhibition [12] | inhibition [13] | inhibition (G561 [14]) | Activity (G583 [15]) | Activity (G411 [16]) | EC50 [17] | Activity (G583 [18]) | IC50 [19] | IC50 [20] | further results
1 | Nc1ncnc2c1ccn2[C@@H]1O[C@H]([C@H](O)c2ccccc2)[C@@H](O)[C@H]1O | 30 nM | Active | 19 nM | 15 nM | Active | 40 nM | 10 nM | 20 nM | 10 nM | 160 nM | 10 nM | Active | Active | Active | Active | Active | 9 nM | Active | 20 nM | 10 nM | IC50 [21]: 230 nM; inhibition (G583 [22]): Active; IC50 [23]: 40 nM; inhibition (G411 [24]): Active; IC50 [25]: 30 nM; EC50 [26]: 0.66 nM; Activity (G411 [27]): Active; IC50 [28]: 30 nM; inhibition [29]: Active; EC50 [30]: 10 nM; Activity (G561 [31]): Active; IC50 [32]: 100 nM; inhibition [33]: Active; Activity (G729 [34]): Active; IC50 [35]: 120 nM; Activity (G411 [36]): Active; IC50 [37]: 30 nM; inhibition [38]: Active
2 | O=C(NC[C@H](O)CN1CCc2ccccc2C1)c1ccnc(NC2CCC2)c1 | 2450 nM | Active | 100 nM | 440 nM | Active | 3180 nM | 570 nM | 1620 nM | 830 nM | 600 nM | 480 nM | Active | Active | Active | Active | Active | 7 nM | Active | 680 nM | 170 nM | IC50 [21]: 8640 nM; inhibition (G583 [22]): Active; IC50 [23]: 5010 nM; inhibition (G411 [24]): Active; IC50 [25]: 690 nM; EC50 [26]: 63 nM; Activity (G411 [27]): Active; IC50 [28]: 2050 nM; inhibition [29]: Active; EC50 [30]: 1000 nM; Activity (G561 [31]): Active; IC50 [32]: 640 nM; inhibition [33]: Active; Activity (G729 [34]): Active; IC50 [35]: 16400 nM; Activity (G411 [36]): Active; IC50 [37]: 230 nM; inhibition [38]: Active
